From ChEMBL document CHEMBL4610011, “Bilobalide and PC12 cells: A structure activity relationship study” (Bioorg Med Chem, 2020)
Activity calls are given as the source filed them. The rule behind the calls is not given here.

Columns and labels:
[1] = system: PC-12; assay: Neuroprotective activity against amyloid beta (1 to 40 residues)-induced toxicity in rat PC12 cells at 0.26 ug/mL pretreated for 24 hrs followed by 1 uM amyloid beta (1 to 40 residues) challenge and measured after 24 hrs by WST-8 assay
[2] = system: PC-12; assay: Induction of neurite outgrowth in rat PC12 cells at 0.26 ug/ml incubated for 24 hrs by microscopic analysis; format: functional, cell-based
Method in brief: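 PC12 cells (2,000/well, collagen I) were treated for 24 h in DMEM with 1% FBS, 1% horse serum and 10 ng/mL NGF containing substance, then cultured 24 h in the same medium without Aβ. Cells were imaged by microscopy before the viability read-out. Cells with neurites equal to, twice, or more than twice the cell length were counted.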

[3] = system: PC-12; assay: Induction of cell proliferation in rat PC12 cells assessed as increase in cell viability at 0.26 ug/ml after 24 hrs in presence of 10 ng/ml NGF by WST-8 assay; format: functional, cell-based
Method in brief: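 PC12 cells were seeded at 2,000 cells/well on type I collagen and grown 24 h in DMEM with 10% FBS and 10% horse serum at 37 °C, 5% CO₂. They were then given 24 h in DMEM with 1% FBS, 1% horse serum and 10 ng/mL NGF plus substance, followed by 24 h without Aβ. Viability was read by 10% WST-8 for 1–2 h at A450, relative to 0.004% DMSO vehicle.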

SMILES	Activity [1]	Activity [2]	Activity [3]
CC(C)(C)C1=C(C=O)[C@](CC(=O)OCc2ccccc2)(C(=O)OCc2ccccc2)C=C1	Active	Active	–
CC(C)(C)[C@]1(O)C[C@@H]2OC(O)C[C@]2(CO)[C@@]12COC[C@@H]2O (stereo partly drawn)	inactive	inactive	Active
CC(C)(C)[C@]1(O)C[C@@H]2OC(=O)C[C@@]23C(=O)O[C@@H]2OC(=O)[C@H](O)[C@]213	Active	Active	Active
CC(=O)O[C@@H]1OC(=O)[C@H](OC(C)=O)[C@]12[C@@]13CC(=O)O[C@H]1C[C@]2(C(C)(C)C)OC3=O	Active	Active	Active
CC(C)(C)[C@@]12C[C@@H]3OC(=O)C[C@]3(C(=O)O1)[C@@]21[C@H](OC(=O)c2ccc(Br)cc2)OC(=O)[C@@H]1OC(=O)c1ccc(Br)cc1	Active	Active	–
